{"source": "paper PMC4539048", "about": "(Science translational medicine, 2015)", "key": {"[1]": {"assay": "7-day repeat dose toxicity study in mice", "format": "in vivo", "conditions": "highest dose tested, Day 7", "how_it_was_run": "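Mice received the test compound orally once daily at 25–200 mg/kg/day for 7 days in an exploratory (non-GLP) toxicology study. They were monitored daily for clinical signs, body weight and food consumption, with haematology, clinical chemistry and histopathology. Plasma toxicokinetic parameters, including average concentration over the dosing interval, were derived on day 1 and day 7.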"}, "P. yoelii DHODH": {"system": "P. yoelii DHODH", "conditions": "cited from earlier work"}, "[2]": {"assay": "Chemical and physical stability", "format": "physicochemical"}, "[3]": {"system": "Salmonella typhimurium-E. coli", "assay": "5-strain bacterial reverse mutation assay"}, "[4]": {"system": "key CYP enzymes (not individually named)", "assay": "CYP inhibition in human liver microsomes", "format": "in vitro ADME", "how_it_was_run": "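Inhibition of CYP isoforms was measured by a substrate-specific approach in human liver microsomes.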"}, "pig DHODH": {"target": "pig DHODH (Sus scrofa, UniProt F1S3B0)", "sequence (F1S3B0 1-395)": "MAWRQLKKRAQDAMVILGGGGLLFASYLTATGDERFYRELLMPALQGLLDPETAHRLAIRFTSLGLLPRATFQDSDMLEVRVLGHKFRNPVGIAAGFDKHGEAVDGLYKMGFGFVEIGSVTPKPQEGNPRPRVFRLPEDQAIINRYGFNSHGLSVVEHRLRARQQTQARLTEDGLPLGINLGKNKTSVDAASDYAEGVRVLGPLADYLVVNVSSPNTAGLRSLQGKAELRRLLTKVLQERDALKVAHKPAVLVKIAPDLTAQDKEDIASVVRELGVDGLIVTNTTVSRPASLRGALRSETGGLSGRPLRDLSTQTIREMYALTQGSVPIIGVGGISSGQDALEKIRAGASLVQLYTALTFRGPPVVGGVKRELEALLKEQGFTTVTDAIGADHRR", "assay": "DHODH inhibition, DCIP spectrophotometric assay", "format": "biochemical"}, "[5]": {"system": "G6PD-deficient human red blood cells", "format": "in vivo, NOD-SCID mice", "conditions": "blood type A- G6PD-deficient human red blood cells"}, "P. falciparum 3D7": {"system": "P. falciparum 3D7", "assay": "Blood-stage phenotype and development by microscopy", "format": "cell-based", "conditions": "10xEC50, 48 h", "how_it_was_run": "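Giemsa-stained smears were scored by microscopy, at least 200 cells per condition, for stage arrest and morphology. Standard antimalarials served as controls.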"}, "[6]": {"assay": "Protein binding in assay media", "format": "in vitro ADME", "conditions": "0.5% Albumax II in RPMI-1640"}}, "note": "Marks after values point to notes of the source that are not given here.", "data": [{"smiles": "Cc1cc(Nc2ccc(S(F)(F)(F)(F)F)cc2)n2nc(C(C)(F)F)nc2n1", "note": "[DSM265, 2-(1,1-difluoroethyl)-5-methyl-[N-[4-(pentafluorosulfanyl)phenyl]1,2,4]triazolo[1,5-a]pyrimidin-7-amine]", "values": [{"measurement": "average plasma concentration within a dosing interval (Cav)", "setting": "[1]", "value": 11700, "unit": "ng/mL"}, {"measurement": "activity against P. yoelii DHODH", "setting": "P. yoelii DHODH", "value": "poor activity"}, {"measurement": "stability of solutions subjected to simulated sunlight", "setting": "[2]", "value": "degradation"}, {"measurement": "chemical stability in the solid state", "setting": "[2]; 30°/65% relative humidity for up to 24 months", "value": "chemically stable"}, {"measurement": "mutagenic activity (Ames test)", "setting": "[3]", "value": "non-mutagenic"}, {"measurement": "IC50", "setting": "[4]", "value": "> 10", "unit": "µg/mL"}, {"measurement": "IC50", "setting": "pig DHODH", "value": "> 98.7", "unit": "µM"}, {"measurement": "hemolytic toxicity", "setting": "[5]", "value": "not hemolytic"}, {"measurement": "blood-stage phenotype after treatment", "setting": "P. falciparum 3D7", "value": "arrested parasites in the young trophozoite-stage"}, {"measurement": "Fraction unbound in assay media", "setting": "[6]", "value": "0.17 ^b"}]}]}
